From ChEMBL document CHEMBL4304834, “3-Amino-chromanes and Tetrahydroquinolines as Selective 5-HT2B, 5-HT7, or σ1 Receptor Ligands” (ACS Med Chem Lett, 2019)

Experiments:
[1] = molecular target: 5-hydroxytryptamine receptor 2B (Homo sapiens, UniProt P41595); assay: Displacement of [3H]-LSD from human recombinant 5-HT2B receptor stably expressed in HEK cells after 90 mins by microbeta scintillation counting method; type: cell-based; conditions: read-out: pKi (converted)
How it was run: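 Run by NIMH Psychoactive Drug Screening Program. Otherwise, competition binding curves are generated and pKi is taken from a sigmoidal curve fit. Data are either triplicate measurements within one experiment, with the error from the fit, or the mean of repeated experiments, each run in triplicate.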

[2] = molecular target: T1, Alpha-1A adrenergic receptor (Homo sapiens, UniProt P35348); assay: Displacement of [3H]-Prazosin from human recombinant adrenergic alpha1A receptor expressed in cells after 90 mins by microbeta scintillation counting method; type: cell-based
T1 sequence (P35348 whole entry): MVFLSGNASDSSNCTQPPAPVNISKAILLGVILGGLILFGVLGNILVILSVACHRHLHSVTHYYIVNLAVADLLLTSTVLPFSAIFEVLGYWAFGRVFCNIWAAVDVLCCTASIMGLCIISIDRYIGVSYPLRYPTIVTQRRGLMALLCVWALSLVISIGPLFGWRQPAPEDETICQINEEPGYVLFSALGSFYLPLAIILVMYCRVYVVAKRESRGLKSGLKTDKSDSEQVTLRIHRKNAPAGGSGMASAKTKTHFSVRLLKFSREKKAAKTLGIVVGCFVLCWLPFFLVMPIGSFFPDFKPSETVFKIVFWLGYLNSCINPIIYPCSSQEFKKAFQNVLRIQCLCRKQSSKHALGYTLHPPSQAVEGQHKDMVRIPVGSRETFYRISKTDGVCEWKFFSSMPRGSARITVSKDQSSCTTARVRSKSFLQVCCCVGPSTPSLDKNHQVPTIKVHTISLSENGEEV
How it was run: (§1)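 Radioligand binding was run by the NIMH Psychoactive Drug Screening Program. Compounds were first screened at 10 μM. Those giving ≥50% binding were taken to full competition curves. Ki is reported as pKi from a sigmoidal curve fit of triplicate measurements in a single experiment; the error is the curve-fit error.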

[3] = molecular target: D(1B) dopamine receptor (Homo sapiens, UniProt P21918); assay: Displacement of [3H]-SCH23390 from human recombinant dopamine D5 receptor expressed in HEKT cells after 90 mins by microbeta scintillation counting method; type: cell-based; how it was run: as §1
[4] = molecular target: Histamine H4 receptor (Homo sapiens, UniProt Q9H3N8); assay: Displacement of [3H]-Histamine from human recombinant histamine H4 receptor expressed in HEKT cells after 90 mins by microbeta scintillation counting method; type: cell-based
How it was run: (§2)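 Radioligand binding run by the NIMH Psychoactive Drug Screening Program. […] Otherwise Ki comes from sigmoidal curve fits of triplicate measurements in a single experiment, or is averaged over repeated experiments each run in triplicate.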

[5] = molecular target: 5-hydroxytryptamine receptor 2A (Homo sapiens, UniProt P28223); assay: Displacement of [3H]-Ketanserin from human recombinant 5-HT2A receptor transiently expressed in HEKT cells at 10 uM after 90 mins by microbeta scintillation counting method relative to control; type: cell-based; how it was run: as §2
[6] = molecular target: 5-hydroxytryptamine receptor 7 (Homo sapiens, UniProt P34969); assay: Displacement of [3H]-LSD from human recombinant 5-HT7 receptor expressed in stable HEK cells at 10 uM after 90 mins by microbeta scintillation counting method relative to control; type: cell-based; how it was run: as §2
[7] = molecular target: Alpha-2B adrenergic receptor (Homo sapiens) (UniProt P18089); assay: Displacement of [3H]-Rauwolscine from human recombinant adrenergic Alpha2B receptor expressed in HEKT cells at 10 uM after 90 mins by microbeta scintillation counting method relative to control; type: cell-based
[8] = molecular target: Beta-1 adrenergic receptor (Homo sapiens, UniProt P08588); assay: Displacement of [125I]-pindolol from human recombinant adrenergic Beta1 receptor expressed in Flp-In CHO cells at 10 uM after 90 mins by microbeta scintillation counting method relative to control; type: cell-based; how it was run: as §2
[9] = molecular target: D(3) dopamine receptor (Homo sapiens, UniProt P35462); assay: Displacement of [3H]-N-methylspiperone from human recombinant dopamine D3 receptor expressed in HEKT cells at 10 uM after 90 mins by microbeta scintillation counting method relative to control; type: cell-based; how it was run: as §2
[10] = molecular target: Sodium-dependent dopamine transporter (Homo sapiens, UniProt Q01959); assay: Displacement of [3H]-Win35428 from human recombinant DAT receptor expressed in stable HEK cells at 10 uM after 90 mins by microbeta scintillation counting method relative to control; type: cell-based
[11] = molecular target: Histamine H1 receptor (Homo sapiens, UniProt P35367); assay: Displacement of [3H]-Pyrilamine from human recombinant histamine H1 receptor expressed in stable HEK cells at 10 uM after 90 mins by microbeta scintillation counting method relative to control; type: cell-based
[12] = molecular target: T2, Muscarinic acetylcholine receptor M2 (Homo sapiens) (UniProt P08172); assay: Displacement of [3H]-QNB/[3H]-NMS from human recombinant Muscarinic acetylcholine M2 receptor expressed in stable CHO cells at 10 uM after 90 mins by microbeta scintillation counting method relative to control; type: cell-based
T2 sequence (whole entry): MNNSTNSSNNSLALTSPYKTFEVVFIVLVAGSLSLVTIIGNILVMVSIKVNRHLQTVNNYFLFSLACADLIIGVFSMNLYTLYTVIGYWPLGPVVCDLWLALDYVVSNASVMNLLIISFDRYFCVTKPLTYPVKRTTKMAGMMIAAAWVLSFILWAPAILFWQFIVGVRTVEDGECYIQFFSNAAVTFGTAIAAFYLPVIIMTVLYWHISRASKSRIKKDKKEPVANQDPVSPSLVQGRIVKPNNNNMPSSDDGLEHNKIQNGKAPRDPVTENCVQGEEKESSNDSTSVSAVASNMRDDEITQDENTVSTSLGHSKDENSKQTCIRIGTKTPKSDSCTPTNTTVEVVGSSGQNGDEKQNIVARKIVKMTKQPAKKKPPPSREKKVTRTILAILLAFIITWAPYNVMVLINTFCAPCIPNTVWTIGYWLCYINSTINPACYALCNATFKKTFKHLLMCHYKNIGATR

[13] = molecular target: Kappa-type opioid receptor (Homo sapiens, UniProt P41145); assay: Displacement of [3H]-U69593 from human recombinant KOR receptor expressed in stable HEK cells at 10 uM after 90 mins by microbeta scintillation counting method relative to control; type: cell-based
[14] = molecular target: Mu-type opioid receptor (Homo sapiens, UniProt P35372); assay: Displacement of [3H]-DAMGO from human recombinant MOR receptor expressed in stable HEK cells at 10 uM after 90 mins by microbeta scintillation counting method relative to control; type: cell-based; how it was run: as §2
[15] = organism: Homo sapiens; assay: Selectivity index, ratio of Ki for human recombinant sigma2 receptor to Ki for human recombinant sigma1 receptor
How it was run: (§3)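 Both Ki values in each ratio come from NIMH Psychoactive Drug Screening Program radioligand binding. […] Other targets were given full binding curves, measured in triplicate, and Ki was taken from a sigmoidal curve fit. Some values were repeated in duplicate or triplicate independent experiments.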

[16] = organism: Homo sapiens; assay: Selectivity index, ratio of Ki for human recombinant 5-HT1B receptor to Ki for human recombinant sigma1 receptor
[17] = Selectivity index, ratio of Ki for rat brain GABAA receptor to Ki for human recombinant sigma1 receptor; how it was run: as §3
[18] = organism: Homo sapiens; assay: Selectivity index, ratio of Ki for human recombinant histamine H4 receptor to Ki for human recombinant sigma1 receptor; how it was run: as §3
[19] = organism: Homo sapiens; assay: Selectivity index, ratio of Ki for human recombinant Muscarinic acetylcholine M3 receptor to Ki for human recombinant sigma1 receptor; how it was run: as §3

Chain of D(1B) dopamine receptor (P21918 whole entry): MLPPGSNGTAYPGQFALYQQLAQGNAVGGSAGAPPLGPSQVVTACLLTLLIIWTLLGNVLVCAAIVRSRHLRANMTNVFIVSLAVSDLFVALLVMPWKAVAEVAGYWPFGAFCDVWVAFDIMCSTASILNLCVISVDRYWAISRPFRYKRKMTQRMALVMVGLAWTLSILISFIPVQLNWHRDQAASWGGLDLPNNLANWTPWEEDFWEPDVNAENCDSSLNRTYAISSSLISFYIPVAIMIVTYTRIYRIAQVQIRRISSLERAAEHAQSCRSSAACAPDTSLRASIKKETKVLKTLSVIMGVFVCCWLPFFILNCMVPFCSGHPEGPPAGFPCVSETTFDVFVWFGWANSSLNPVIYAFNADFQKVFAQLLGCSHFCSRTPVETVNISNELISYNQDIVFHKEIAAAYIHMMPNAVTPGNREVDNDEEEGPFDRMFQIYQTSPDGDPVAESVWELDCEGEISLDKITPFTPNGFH
Chain of D(3) dopamine receptor (P35462 whole entry): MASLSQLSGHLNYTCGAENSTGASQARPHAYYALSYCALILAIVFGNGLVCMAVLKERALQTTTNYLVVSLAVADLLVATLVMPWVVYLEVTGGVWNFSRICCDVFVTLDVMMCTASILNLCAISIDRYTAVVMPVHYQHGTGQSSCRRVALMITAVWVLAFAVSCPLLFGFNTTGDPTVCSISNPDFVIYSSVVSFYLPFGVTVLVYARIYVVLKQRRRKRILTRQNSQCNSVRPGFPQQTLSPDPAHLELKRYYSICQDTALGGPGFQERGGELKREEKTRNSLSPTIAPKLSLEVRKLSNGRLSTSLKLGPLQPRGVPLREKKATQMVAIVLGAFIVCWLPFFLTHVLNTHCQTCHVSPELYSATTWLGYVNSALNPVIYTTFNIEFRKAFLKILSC
Chain of Histamine H4 receptor (Q9H3N8 whole entry): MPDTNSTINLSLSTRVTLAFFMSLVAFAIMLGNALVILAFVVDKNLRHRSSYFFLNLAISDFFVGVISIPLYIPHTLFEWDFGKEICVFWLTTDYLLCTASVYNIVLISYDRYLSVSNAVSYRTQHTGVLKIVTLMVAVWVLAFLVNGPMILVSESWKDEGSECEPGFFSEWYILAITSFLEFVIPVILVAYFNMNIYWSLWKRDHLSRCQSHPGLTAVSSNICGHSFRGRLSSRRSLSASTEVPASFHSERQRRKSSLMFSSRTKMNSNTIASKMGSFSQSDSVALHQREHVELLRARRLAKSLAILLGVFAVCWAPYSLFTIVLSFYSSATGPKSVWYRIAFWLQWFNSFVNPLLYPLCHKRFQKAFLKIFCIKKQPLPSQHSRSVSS
Chain of 5-hydroxytryptamine receptor 2B (P41595 whole entry): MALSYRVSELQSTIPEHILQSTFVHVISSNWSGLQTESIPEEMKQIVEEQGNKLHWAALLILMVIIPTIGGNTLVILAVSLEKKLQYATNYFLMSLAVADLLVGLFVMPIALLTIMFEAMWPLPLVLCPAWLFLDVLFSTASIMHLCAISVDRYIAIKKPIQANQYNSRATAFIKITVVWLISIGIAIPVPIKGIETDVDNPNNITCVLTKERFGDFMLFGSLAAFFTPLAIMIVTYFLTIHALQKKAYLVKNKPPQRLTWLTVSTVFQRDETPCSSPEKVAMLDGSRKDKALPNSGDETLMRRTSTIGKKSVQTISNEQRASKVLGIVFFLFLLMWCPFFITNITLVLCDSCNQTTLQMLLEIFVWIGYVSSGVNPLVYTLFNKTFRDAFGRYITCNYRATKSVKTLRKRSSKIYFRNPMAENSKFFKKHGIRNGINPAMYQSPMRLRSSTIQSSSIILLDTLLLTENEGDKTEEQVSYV
Chain of 5-hydroxytryptamine receptor 7 (P34969 whole entry): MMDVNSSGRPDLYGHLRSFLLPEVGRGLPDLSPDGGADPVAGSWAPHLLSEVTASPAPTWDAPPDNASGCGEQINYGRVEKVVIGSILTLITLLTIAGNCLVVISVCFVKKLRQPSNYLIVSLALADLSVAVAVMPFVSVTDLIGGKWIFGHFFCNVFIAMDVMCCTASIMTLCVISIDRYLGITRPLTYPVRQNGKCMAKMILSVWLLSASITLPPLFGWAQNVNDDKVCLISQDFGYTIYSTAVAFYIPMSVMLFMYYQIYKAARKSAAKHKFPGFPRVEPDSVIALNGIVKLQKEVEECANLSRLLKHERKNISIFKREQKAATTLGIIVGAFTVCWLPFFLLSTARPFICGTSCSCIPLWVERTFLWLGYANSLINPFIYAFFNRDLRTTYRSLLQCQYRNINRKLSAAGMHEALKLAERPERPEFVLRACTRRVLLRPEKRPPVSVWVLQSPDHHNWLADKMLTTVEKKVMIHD
Chain of Sodium-dependent dopamine transporter (Q01959 whole entry): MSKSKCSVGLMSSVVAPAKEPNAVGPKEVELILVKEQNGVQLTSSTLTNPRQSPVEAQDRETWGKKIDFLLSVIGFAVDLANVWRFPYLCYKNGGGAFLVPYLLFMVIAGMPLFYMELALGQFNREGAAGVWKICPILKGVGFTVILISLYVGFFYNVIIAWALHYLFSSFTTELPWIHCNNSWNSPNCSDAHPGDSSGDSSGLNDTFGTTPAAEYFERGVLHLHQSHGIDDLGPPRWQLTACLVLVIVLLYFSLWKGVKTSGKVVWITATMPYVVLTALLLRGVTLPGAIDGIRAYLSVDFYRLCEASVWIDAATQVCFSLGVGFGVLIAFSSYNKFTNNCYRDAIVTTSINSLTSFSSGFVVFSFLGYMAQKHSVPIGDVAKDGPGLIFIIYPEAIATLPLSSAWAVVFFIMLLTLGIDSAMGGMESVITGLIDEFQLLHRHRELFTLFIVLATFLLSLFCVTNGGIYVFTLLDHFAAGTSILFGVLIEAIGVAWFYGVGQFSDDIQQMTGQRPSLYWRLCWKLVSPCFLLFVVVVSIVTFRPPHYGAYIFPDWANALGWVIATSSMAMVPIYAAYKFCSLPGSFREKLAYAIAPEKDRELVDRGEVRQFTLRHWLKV
Chain of Alpha-2B adrenergic receptor (Homo sapiens) (P18089 whole entry): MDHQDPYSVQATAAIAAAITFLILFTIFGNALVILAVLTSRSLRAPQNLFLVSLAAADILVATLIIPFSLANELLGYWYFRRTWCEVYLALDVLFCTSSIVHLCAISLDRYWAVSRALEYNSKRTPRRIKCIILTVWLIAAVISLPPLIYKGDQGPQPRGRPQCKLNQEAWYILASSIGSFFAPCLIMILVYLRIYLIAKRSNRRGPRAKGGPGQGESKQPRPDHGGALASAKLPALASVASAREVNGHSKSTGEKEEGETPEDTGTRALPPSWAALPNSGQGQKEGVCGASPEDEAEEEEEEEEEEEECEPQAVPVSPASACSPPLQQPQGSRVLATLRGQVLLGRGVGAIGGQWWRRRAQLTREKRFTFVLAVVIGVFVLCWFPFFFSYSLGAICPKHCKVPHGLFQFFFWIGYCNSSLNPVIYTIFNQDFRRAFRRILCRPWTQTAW
Chain of Histamine H1 receptor (P35367 whole entry): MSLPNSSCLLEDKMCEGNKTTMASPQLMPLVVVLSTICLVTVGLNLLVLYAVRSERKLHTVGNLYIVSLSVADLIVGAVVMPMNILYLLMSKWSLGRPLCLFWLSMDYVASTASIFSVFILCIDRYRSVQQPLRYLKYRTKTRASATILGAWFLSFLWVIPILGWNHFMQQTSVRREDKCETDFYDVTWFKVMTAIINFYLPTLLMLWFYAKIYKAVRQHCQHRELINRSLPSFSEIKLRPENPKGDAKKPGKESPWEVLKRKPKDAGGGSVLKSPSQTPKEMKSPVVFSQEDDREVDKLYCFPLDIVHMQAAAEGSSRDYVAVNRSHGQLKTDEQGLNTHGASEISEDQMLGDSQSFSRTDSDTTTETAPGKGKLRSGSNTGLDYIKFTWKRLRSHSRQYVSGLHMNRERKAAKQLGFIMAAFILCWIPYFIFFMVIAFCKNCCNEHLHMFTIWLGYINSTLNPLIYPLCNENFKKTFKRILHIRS
Chain of Kappa-type opioid receptor (P41145 whole entry): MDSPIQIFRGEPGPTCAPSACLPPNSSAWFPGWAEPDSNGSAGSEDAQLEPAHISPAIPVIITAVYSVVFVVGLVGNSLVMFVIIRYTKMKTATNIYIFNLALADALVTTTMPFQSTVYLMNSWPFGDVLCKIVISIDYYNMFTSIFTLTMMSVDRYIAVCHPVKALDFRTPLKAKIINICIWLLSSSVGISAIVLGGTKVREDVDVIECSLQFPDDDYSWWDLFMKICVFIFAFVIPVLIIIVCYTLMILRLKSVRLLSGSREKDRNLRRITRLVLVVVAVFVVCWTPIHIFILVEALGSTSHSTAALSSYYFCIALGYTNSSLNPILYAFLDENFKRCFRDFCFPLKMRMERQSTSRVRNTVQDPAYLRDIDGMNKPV
Chain of Mu-type opioid receptor (P35372 whole entry): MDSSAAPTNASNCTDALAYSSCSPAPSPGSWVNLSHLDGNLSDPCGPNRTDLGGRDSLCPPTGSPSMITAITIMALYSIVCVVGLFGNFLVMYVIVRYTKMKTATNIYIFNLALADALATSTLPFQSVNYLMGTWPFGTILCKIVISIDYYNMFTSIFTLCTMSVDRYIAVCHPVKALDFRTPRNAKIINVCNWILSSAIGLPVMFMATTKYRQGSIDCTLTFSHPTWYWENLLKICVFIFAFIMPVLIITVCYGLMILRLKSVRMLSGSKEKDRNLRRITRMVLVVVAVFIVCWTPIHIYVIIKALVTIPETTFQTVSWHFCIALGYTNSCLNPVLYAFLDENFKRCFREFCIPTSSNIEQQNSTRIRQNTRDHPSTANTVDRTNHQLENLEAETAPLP

SMILES | Ki [1] [µM] | Ki [2] [µM] | Ki [3] [µM] | Ki [4] [µM] | inhibition [5] [%] | inhibition [6] [%] | inhibition [7] [%] | inhibition [8] [%] | inhibition [9] [%] | inhibition [10] [%] | inhibition [11] [%] | inhibition [12] [%] | inhibition [13] [%] | inhibition [14] [%] | Ratio Ki [15] | Ratio Ki [16] | Ratio Ki [17] | Ratio Ki [18] | Ratio Ki [19]
CC[C@H]1c2cc(C)ccc2OC[C@@]1(C)N (racemic) | 0.178 | > 10 | > 10 | > 10 | < 50 | < 50 | < 50 | < 50 | < 50 | < 50 | < 50 | < 50 | < 50 | < 50 | – | – | – | – | –
C[C@@]12CN(c3ccccc3)c3ccccc3[C@@H]1CCN2 (racemic) | – | > 10 | > 10 | > 10 | – | – | – | – | – | – | – | – | – | – | – | – | – | – | –
CC[C@H]1c2cc(OC)ccc2CC[C@@]1(C)N (racemic) | 0.145 | > 10 | > 10 | > 10 | < 50 | < 50 | – | < 50 | < 50 | – | – | < 50 | – | – | – | – | – | – | –
COc1cc(OC)c2c(c1)OC[C@@]1(C)NCC[C@@H]21 (racemic) | 0.251 | > 10 | > 10 | > 10 | – | – | < 50 | – | < 50 | < 50 | < 50 | < 50 | < 50 | < 50 | > 200 | > 20 | > 20 | > 20 | > 20
CC[C@H]1c2ccccc2N(c2ccccc2)C[C@@]1(C)N (racemic) | 0.794 | 1.58 | > 10 | > 10 | – | – | – | – | – | – | – | – | – | – | – | – | – | – | –
